NR2E3 ag-1 = activates human NR2E3 receptor; inhibition of corepressor binding, % at 3.98 µM; 360,000 compounds, 0.35% hits; CHO-S Gal4-NCOR/VP16-NR2E3 two-hybrid, luciferase; AID 602229;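 active = inhibition above the mean of all tested compounds plus 3 SD, cut at about 70% in these data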;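 note: higher means lower luciferase signal from less NR2E3 corepressor binding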
Target sequence (Q9Y5X4 whole entry, looked up, the tested form may be a part): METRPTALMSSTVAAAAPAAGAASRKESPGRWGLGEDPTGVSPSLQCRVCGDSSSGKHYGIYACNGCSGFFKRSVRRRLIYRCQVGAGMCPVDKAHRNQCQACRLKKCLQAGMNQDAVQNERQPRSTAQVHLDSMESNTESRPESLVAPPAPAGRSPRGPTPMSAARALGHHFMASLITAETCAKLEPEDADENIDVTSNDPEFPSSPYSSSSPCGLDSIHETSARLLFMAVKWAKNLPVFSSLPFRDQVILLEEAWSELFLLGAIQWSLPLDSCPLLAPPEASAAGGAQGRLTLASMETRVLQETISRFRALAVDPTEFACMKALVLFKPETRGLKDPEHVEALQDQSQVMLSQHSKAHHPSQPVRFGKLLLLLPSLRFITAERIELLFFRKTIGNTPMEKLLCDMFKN
NR1D1 modulator = modulates human Rev-erb alpha binding to DNA | P20393 | Rev-erbα–FITC-DNA binding, fluorescence polarization, 90 min | 370,000 compounds, 0.79% hits | activity, % at 10 µM;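 active = activity above about 14%, limit read from the data; passing the limit was not always enough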
PG9 Ab binder = PG9 antibody binding by small molecule; TR-FRET gp120-PG9 antibody binding; AID 624416; inhibition, % at 6.7 µM; 360,000 compounds, 0.43% hits; in the data active = inhibition above about 8.5%
NR2E3 ag-2 = activates human photoreceptor nuclear receptor NR2E3; Q9Y5X4; GST-NR2E3/biotin-RetCOR TR-FRET, 1536-well; inhibition of corepressor binding, % at 4.78 µM; 320,000 compounds, 0.12% hits; AID 2300;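 active = percent inhibition above the cutoff of mean plus 3 SD of all tested compounds, set per screening campaign, cut at about 20% in these data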
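System: GST-NR2E3 and biotin-RetCOR proteins; probe or stimulus: 7 nM biotin-RetCOR; doses: compound at 4.8 µM, single dose; schedule: Compound–protein incubation for 5 h at 4 °C; detection: time-resolved FRET; read-out: percent inhibition; controls: biotin wells as high control, 0.6% DMSO wells as low control; format: 1536-well plates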
NR2E3 ag conf = confirmation of human NR2E3 agonists; CHO-S mammalian two-hybrid NR2E3-NCOR, luciferase luminescence; 2,300 compounds, 51% hits; inhibition, % at 3.98 µM; AID 624378; shares compounds with NR2E3 ag-1;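 active = average inhibition above a cutoff equal to the mean inhibition of all tested compounds plus one SD, cut at about 70% in these data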
VP16 counter = counter-screen for NR2E3 agonists: GAL4-VP16 reporter inhibitors; shares compounds with NR2E3 ag-1; AID 624379; CHO-S GAL4-VP16 luciferase reporter, luminescence; inhibition, % at 3.98 µM; 2,300 compounds, 29% hits;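 active = mean inhibition above a cutoff equal to the average over all tested compounds plus one standard deviation, cut at about 70% in these data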;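 note: luciferase from a UAS reporter driven by GAL4-VP16 transactivation; higher means less reporter light so more repression of VP16 activity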
Of the large screens only hits and unclear results are named; the others gave an inactive call (follow-up assays come after a bar, where shown). In the library only some 1.5% were active in any assay of this set; here they are far more common.

Cc1ccc(CNC(=O)c2cc3c(C)nc4ccccc4c3o2)cc1	NR2E3 ag-1 86 | NR2E3 ag conf 93 | VP16 counter 78
CCCCCCn1c(=O)c(-c2ccccc2)c(O)c2ccccc21	none
O=C(NNC(=O)c1ccccc1F)c1cccc(S(=O)(=O)N2CCc3ccccc32)c1	NR2E3 ag-1 81 (no result: NR2E3 ag-2) | NR2E3 ag conf 85 | VP16 counter 72
COc1ccc(CCNc2ncnc3sccc23)cc1OC	NR2E3 ag-1 90 | NR2E3 ag conf 98 | VP16 counter 90
Cc1nc2ccccc2c2oc(C(=O)NCc3ccc4c(c3)OCO4)cc12	none | NR2E3 ag conf inactive | VP16 counter inactive
COc1ccc(CCn2c(C)nc3c(c(=O)c4ccccc4n3C)c2=O)cc1	none
COc1cc(C)ccc1C(=O)N1CCC(Oc2cccnc2)CC1	none (no result: NR2E3 ag-1, PG9 Ab binder, NR2E3 ag-2)
COC(=O)Cc1c(C)c2ccc(O)c(CNCc3ccc(OC)c(OC)c3)c2oc1=O	none (no result: NR2E3 ag-2)
Cc1ccc(S(=O)(=O)NCc2ccccc2)cc1C(=O)NCCc1ccc(S(N)(=O)=O)cc1	none | NR2E3 ag conf inactive | VP16 counter inactive
CCCCCCCCCS(=O)(=O)N/N=C/c1cccc([N+](=O)[O-])c1	none | NR2E3 ag conf inactive | VP16 counter inactive
CNC(=S)Nc1ccc(OC)c(OC)c1	none
CCCC(C)C(=O)Nc1ncc(S(=O)(=O)c2ccc([N+](=O)[O-])cc2)s1 (stereo not given)	none
CCN(CC)c1ccc(/C=N/NC(=S)NC)c(O)c1	none | NR2E3 ag conf inactive | VP16 counter inactive
COc1ccc(-c2ccc3oc(-c4ccsc4)cc(=O)c3c2)cn1	none (no result: NR2E3 ag-2)
Fc1ccccc1CNc1ncnc2sccc12	NR2E3 ag-1 100 | NR2E3 ag conf 88 | VP16 counter 71
CNC(=O)c1cc(Oc2ccc(NC(=O)Nc3ccc(Cl)c(C(F)(F)F)c3)cc2)ccn1	NR2E3 ag-1 92 | NR2E3 ag conf 99 | VP16 counter 81
CSc1nc(N)c2c(C)c(C)sc2n1	none
CCc1nnc(NC(=O)C(CC)c2ccccc2)s1 (stereo not given)	none
Cc1csc2c(N3CCN(C(=O)c4ccc(C(C)(C)C)cc4)CC3)ncnc12	NR2E3 ag-1 77 | NR2E3 ag conf 97 | VP16 counter 84
COc1ccc(Cn2c(-c3ccco3)nc3c(c(=O)c4ccccc4n3C)c2=O)cc1	none
O=C(Nc1ccc(F)cc1F)c1cc2ncc(Br)cn2n1	none (no result: NR2E3 ag-1, NR2E3 ag-2)
COc1ccc(S(=O)(=O)Nc2ccc3cn[nH]c3c2)cc1C	none
CCCn1c(CNc2ccc(Br)cc2)nc2ccccc21	none | NR2E3 ag conf inactive | VP16 counter inactive
Cc1ccc(NS(=O)(=O)c2ccc(-c3ccc(=O)[nH]n3)o2)cc1Cl	none
O=C(NCc1cccc(C(F)(F)F)c1)c1[nH]c(C(F)(F)F)nc1-c1ccccc1	NR2E3 ag-1 91 (no result: NR1D1 modulator, PG9 Ab binder, NR2E3 ag-2) | NR2E3 ag conf inactive | VP16 counter inactive
CSc1nc2ccc(NS(=O)(=O)c3c(Cl)cccc3Cl)cc2s1	none
Cc1ccc2cc3cc(C(=O)NCCC(C)C)oc3nc2c1	none
COc1ccccc1NC(=O)CSc1nnnn1-c1ccc2c(c1)OCO2	none | NR2E3 ag conf inactive | VP16 counter inactive
CC(=NNC(=S)N1CCCCC1)c1ccccn1	NR2E3 ag-1 85 (no result: NR2E3 ag-2) | NR2E3 ag conf inactive | VP16 counter inactive
CS(=O)(=O)N[C@@H]1C[C@@H]2O[C@H](CO)CC[C@@H]2O[C@@H]1CCc1ccc(-c2ccccc2F)cc1	none (no result: NR2E3 ag-1, PG9 Ab binder, NR2E3 ag-2)
Cc1cc(C)n2nc(SCC(=O)NC(=O)c3ccc(OC(F)F)cc3)nc2n1	none (no result: NR2E3 ag-2)
CC(=NNC(=S)Nc1ccccc1Cl)c1ccccn1	NR2E3 ag-1 86 (no result: NR2E3 ag-2) | NR2E3 ag conf inactive | VP16 counter inactive
CN(C)c1ccc(CNc2ncnc3sccc23)cc1	NR2E3 ag-1 99 | NR2E3 ag conf 93 | VP16 counter inactive
OC1(Cc2ccccc2)CCN(c2ncnc3sccc23)CC1	none (no result: NR2E3 ag-1, PG9 Ab binder, NR2E3 ag-2)
O=C(COCc1ccccc1)N1CC[C@H]2[C@H](CCCN2Cc2cc(F)cc(F)c2)C1	none (no result: NR2E3 ag-1, PG9 Ab binder, NR2E3 ag-2)
Cc1noc(C)c1S(=O)(=O)NCc1cccc(Cl)c1	none
O=c1[nH]c(=O)n(C2OC(CO)C(O)C2O)cc1F (stereo not given)	none (no result: NR1D1 modulator, PG9 Ab binder, NR2E3 ag-2) | NR2E3 ag conf inactive | VP16 counter inactive
CC(C)(C)c1ccc(OCC(O)CN2CCc3ccccc3C2)cc1 (stereo not given)	NR2E3 ag-1 85 | NR2E3 ag conf inactive | VP16 counter inactive
Cc1cccc(Cl)c1NC(=S)NN	none
Cc1cc(C)c(C#N)c(SCc2nnc(-c3ccccc3)o2)n1	NR2E3 ag-1 88 | NR2E3 ag conf 73 | VP16 counter inactive
CCOc1ccc(S(=O)(=O)N2CCC(C(=O)N3CCN(c4ccccc4F)CC3)CC2)cc1C	none | NR2E3 ag conf inactive | VP16 counter inactive
Cc1cccc(NC(=O)c2sc(NC(=O)COc3ccccc3)c(C#N)c2C)c1C	none
O=C1c2ccccc2C(=O)c2c1oc(C(F)(F)F)c2C(=O)c1ccccc1	NR2E3 ag-1 112 | NR2E3 ag conf 98 | VP16 counter 87
O=C(c1ccccc1)c1coc2c1C(=O)c1ccccc1C2=O	none
C=CCn1c(C)cc(C(=O)CSc2nc3ccccc3c(=O)[nH]2)c1C	none
COc1ccccc1Sc1nc(-c2ccccn2)ncc1OC	NR2E3 ag-1 78 | NR2E3 ag conf inactive | VP16 counter inactive
O=C(Nc1ccccc1O)C(c1ccccc1)c1ccccc1	none | NR2E3 ag conf 83 | VP16 counter 72
Cc1ccc(C(=O)NCC(=O)OCc2nc3sc(C)c(C)c3c(=O)[nH]2)cc1	none (no result: NR2E3 ag-1, PG9 Ab binder, NR2E3 ag-2)
COc1ccc(S(=O)(=O)Nc2ccc3c(c2)n(C)c(=O)n3C)cc1F	NR2E3 ag-1 74 | NR2E3 ag conf inactive | VP16 counter inactive
O=S(=O)(CC1NCc2cc(F)ccc21)NCCc1ccccc1 (stereo not given)	none (no result: NR2E3 ag-1, PG9 Ab binder, NR2E3 ag-2)
O=C(NCc1ccncc1)c1cccc(S(=O)(=O)N2CCc3ccccc32)c1	none | NR2E3 ag conf inactive | VP16 counter inactive
Cn1c2ccccc2c(=O)c2c(=O)n(-c3ccc(F)cc3)c(-c3cccs3)nc21	none
Cc1csc2c(N3CCN(C(=S)Nc4ccc(C(F)(F)F)cc4)CC3)ncnc12	NR2E3 ag-1 92 | NR2E3 ag conf 96 | VP16 counter 87
COc1ccc2oc(C(=O)OCC(=O)N3CCN(S(=O)(=O)c4ccc(C)cc4)CC3)c(C)c2c1	NR2E3 ag-1 70 | NR2E3 ag conf 86 | VP16 counter 72
Cc1ccc(C(=O)Oc2coc(CSc3nnc(NC(=O)c4cccs4)s3)cc2=O)cc1	none
